{"data": "Results gathered from unrelated publications", "note": "Compare with care: the assays were run in different laboratories."}
{"Compound": "COc1ccc(CCN2CCC(Nc3nc4ccccc4n3Cc3ccc(F)cc3)CC2)cc1", "target or system": "HepG2", "assay": "cell growth or viability, resazurin", "setting": "100 µM, 24 h", "quantity": "viability", "value": "2%"}
{"Compound": "CCN(CC)C(=O)[C@@]1(c2ccccc2)C[C@H]1CN", "test system": "male cynomolgus monkey, plasma", "setting": "oral, 30 mg/kg", "quantity": "AUC(0-t)", "value": "40000 ng·h/mL"}
{"Compound": "CN(C(=O)n1cnc(-c2ccc[n+]([O-])c2)c1)C1CCCCC1", "test system": "male cynomolgus monkey, plasma", "setting": "oral, 0.3 mg/kg", "quantity": "AUC(0-t)", "value": "452 ng·h/mL"}
{"Compound": "COc1ccc2c(c1)c1c(n2CO)CN2CCc3cc(OC)c(OCC(F)(F)F)cc3C2C1 (centres unmarked)", "target or system": "HepG2", "assay": "cell growth or viability", "setting": "20 µM, 24 h", "quantity": "viability", "value": "74.7%"}
{"Compound": "Nc1cc(CNC(=O)c2cc3[nH]ccc3cc2Cl)cc(C(F)(F)F)c1", "target or system": "HEK-293T", "assay": "cell growth or viability", "setting": "100 µM, 24 h", "quantity": "viability", "value": "< 50%"}
{"Compound": "CCCCCCn1c(-c2cccc(Cl)c2)n[nH]c1=S", "target or system": "HepG2", "assay": "cell growth or viability, resazurin", "setting": "10 µM, 24 h", "quantity": "viability", "value": "103%"}
{"Compound": "COc1ccc2nccc(N3CCc4c(cc(Cn5ccnc5)cc4-c4cn(C)nc4C(F)(F)F)C3=O)c2c1", "test system": "male CD-1 mouse, plasma", "setting": "intravenous, 3 mg/kg", "quantity": "MRT(0-inf)", "value": "0.6 h"}
{"Compound": "COc1ccc2c(c1)c1c(n2CO)CN2CCc3cc(OCc4ccccc4)c(OC)cc3C2C1 (centres unmarked)", "target or system": "HepG2", "assay": "cell growth or viability", "setting": "5 µM, 24 h", "quantity": "viability", "value": "100%"}
{"Compound": "CNC(=O)c1cc(OC)cc2c(N3CCc4c(cc(Cn5ccnc5)cc4-c4cn(C)nc4C(F)(F)F)C3=O)ccnc12", "test system": "male CD-1 mouse, plasma", "setting": "oral, 50 mg/kg", "quantity": "MRT(0-inf)", "value": "2 h"}
{"Compound": "CCOP(=O)(OCC)[C@@H]1C[C@@H](n2cc(-c3ccccc3F)nn2)ON1C", "target or system": "human T-lymphocyte", "assay": "cell growth or viability", "setting": "72 h", "quantity": "CC50", "value": "> 250 µM"}
{"Compound": "COc1cc(OC)c2nccc(N3CCc4c(cc(Cn5ccnc5)cc4-c4cn(C)nc4C(F)(F)F)C3=O)c2c1", "test system": "male CD-1 mouse, plasma", "setting": "intravenous, 3 mg/kg", "quantity": "MRT(0-inf)", "value": "0.5 h"}
{"Compound": "O=C(c1ccc(Oc2ccccc2)cc1Cl)c1c[nH]c2ncnc(N[C@@H]3CC[C@@H](CO)OC3)c12", "test system": "cynomolgus monkey, plasma", "setting": "oral, 10 mg/kg, single dose", "quantity": "AUC(0-t)", "value": "82700 ng·h/mL"}
{"Compound": "CCOP(=O)(OCC)[C@@H]1C[C@@H](n2cc(-c3ccccc3)nn2)ON1C (racemic)", "target or system": "human T-lymphocyte", "assay": "cell growth or viability", "setting": "72 h", "quantity": "CC50", "value": "> 250 µM"}
{"Compound": "c1ccc(-c2nc(N3CCC(c4ccccn4)C3)c3ccccc3n2)nc1 (centres unmarked)", "test system": "female BALB/c mouse, plasma", "setting": "oral, 12.5 mg/kg", "quantity": "MRT(0-inf)", "value": "5.9 h"}
